Measurements pooled from the literature.
Lines come from different studies, so protocols differ.
Effect on: microbial growth

`CC1=NN(CNC(=O)c2ccccn2)C(=O)C1=NNn1c(-c2ccccc2)nc2ccccc2c1=O` gave an MIC of 52 µM (Vibrio cholerae; broth dilution; 24 h).
With `CCCCCC/C=C\CCCCCCCCCC(=O)NP(=O)(O)O` the MIC was 100 µg/mL (Bacillus anthracis; STERNE34F2).
The MIC of `CN[C@@H]1[C@H](O)[C@H](NC)[C@H]2O[C@@]3(O)C(=O)C[C@@H](C)O[C@H]3O[C@@H]2[C@H]1O` is reported as 25 µg/mL (Streptococcus pyogenes; broth dilution; ATCC700294).
`CC(=O)NCN1N=C(C)C(=NNn2c(-c3ccccc3)nc3ccccc3c2=O)C1=O` has an MIC of 59.9 µM (Vibrio cholerae; broth dilution; 24 h).
For `CC(/C=C/C(O)=C1/C(=O)CNC1=O)=C\[C@@H](C)[C@H]1O[C@@]2(C)O[C@H](C(=O)[C@@H]3O[C@@]32C)[C@@H]1C`, the MIC was 12.5 µM (Bacillus anthracis; 34F2).
`CC1=NN(CNc2ccccc2[N+](=O)[O-])C(=O)C1=NNn1c(-c2ccccc2)nc2ccccc2c1=O` gave an MIC of 50.4 µM (Vibrio cholerae; broth dilution; 24 h).
For `CC1=CC(=O)[C@H]2O[C@]1(C)O[C@H]([C@H](C)/C=C(C)/C=C/C(O)=C1/C(=O)CNC1=O)[C@H]2C`, the MIC was 6.25 µM (Bacillus anthracis; 34F2).
The MIC of `CCCCCCCC(=O)NP(=O)(O)O` is reported as > 200 µg/mL (Bacillus anthracis; STERNE34F2).
`CC1=CC[C@H]2O[C@]1(C)O[C@H]([C@H](C)/C=C(C)/C=C/C(O)=C1/C(=O)CNC1=O)[C@H]2C` has an MIC of 3.13 µM (Bacillus anthracis; 34F2).
For `O=C(CCCCCCCCCCOc1ccccc1)CP(=O)(O)O`, the MIC was > 200 µg/mL (Bacillus anthracis; STERNE34F2).
With `O=C1NN=C(N=Cc2ccc(O)cc2O)C1=NNn1c(-c2ccccc2)nc2ccccc2c1=O` the MIC was 53.5 µM (Vibrio cholerae; broth dilution; 24 h).
`CCCCCCCCCCCC(=O)C(F)(F)P(=O)(O)O` has an MIC of 200 µg/mL (Bacillus anthracis; STERNE34F2).
`CNC(=O)[C@@H](C)[C@H]1C(=O)/C(=C(O)/C=C/C(C)=C/[C@@H](C)[C@H]2O[C@@]3(C)O[C@H](C=C[C@@]34CO4)[C@@H]2C)C(=O)N1[C@@H]1CC[C@H](O)[C@H](C)O1` has an MIC of > 100 µM (Bacillus anthracis; 34F2).
